Assay results gathered from unrelated publications.
Compare with care: the assays were run in different laboratories.
Target: Mitogen-activated protein kinase 4 (MAPK4, Homo sapiens, UniProt P31152)

SMILES	read-out	method	concentration	remaining binding [%]
CCS(=O)(=O)c1cc2cc(C[C@](O)(CC(C)(C)c3ccc(F)cc3C(N)=O)C(F)(F)F)[nH]c2cn1	cell-free assay	competition with immobilised ligand	1 µM	100
COc1cnc(Nc2cccc(S(N)(=O)=O)c2)nc1N1CCN(c2ccccc2)CC1	binding	competition with immobilised ligand	1 µM	96
CCOCCn1cc(C(=O)Nc2ccc(-n3nc(-c4cccnc4)cc3C(F)(F)F)cn2)ccc1=O	cell-free assay	competition with immobilised ligand	1 µM	100
COc1ccnn2ncc(-c3ccnc(N(C)C)n3)c12	binding		1 µM	100
C=CC(=O)N1CCC(C(=O)NCC(=O)N2CCN(c3nc(-c4cnc(N)nc4C(F)F)nc(N4CCOCC4)n3)CC2)CC1	binding	competition with immobilised ligand	1 µM	97
COc1cnc(Nc2cccc(S(N)(=O)=O)c2)nc1N1CCN(c2ccccc2)C(=O)C1	binding	competition with immobilised ligand	1 µM	99
c1cncc(-c2cccc(Nc3nccc(NC4CCCCC4)n3)c2)c1	binding	competition with immobilised ligand	10 µM	95
CN(CCCC(F)(F)F)c1nccc(-c2cnn3ncccc23)n1	binding		1 µM	100
O=C1NC(c2ccccn2)Sc2ccccc21 (stereo not drawn)	cell-free assay	competition with immobilised ligand	1 µM	86
O=C(c1ccc(Nc2ncc(Cl)c(-c3cc4ccccc4s3)n2)cc1)N1CCC(N2CCCC2)CC1	binding	competition with immobilised ligand	1 µM	20
O=C(Nc1c[nH]nc1C(=O)NC1CCNCC1)c1cc(F)cc(F)c1	binding	competition with immobilised ligand	1 µM	100
O=C(Nc1ccc(Oc2ccc(F)cc2)cc1)N1CCc2ncccc2[C@H]1c1ccc(F)cc1	cell-free assay	competition with immobilised ligand	1 µM	95
O=C(NCCCN1CCOCC1)c1ccc(Nc2nccc(-c3cc4ccccc4s3)n2)cc1	binding	competition with immobilised ligand	1 µM	88
C[C@@H]1CCN(c2nccc(-c3cnn4ncccc34)n2)C1	binding		1 µM	100
COc1ncc2cc3ccccc3nc2c1C#N	cell-free assay	competition with immobilised ligand	5 µM	100
CN(C)c1nccc(-c2cnc3ncccn23)n1	binding		1 µM	98
CS(=O)(=O)N1CCCC(NC(=O)[C@H](CCC2CCCCC2)NC(=O)c2ccc(CNC(=O)c3cnc4ccccn34)cc2)C1 (stereo partly drawn)	cell-free assay	competition with immobilised ligand	0.1 µM	100
c1cnn2ncc(-c3ccnc(N4CCC45COC5)n3)c2c1	binding		1 µM	83
O=C(NCCCN1CCOCC1)c1ccc(Nc2ncc(Cl)c(-c3ccc(Cl)s3)n2)cc1	binding	competition with immobilised ligand	1 µM	1.4
CO[C@H]1CC[C@H](CNc2ccc(S(=O)(=O)NC(=O)c3ccc(N4CCN(CC5=C(c6ccc(Cl)cc6)CC(C)(C)CC5)CC4)cc3Oc3cnc4[nH]ccc4c3)cc2[N+](=O)[O-])CC1	cell-free assay	competition with immobilised ligand	1 µM	100
N[C@@H]1CCN(c2nccc(-c3cnn4ncccc34)n2)C1	binding		1 µM	100
